Experimental findings from PubChem BioAssay AID2247 (Johns Hopkins Ion Channel Center, 2010) are described below.

Hit rate of the full screen: of about 300,000 compounds, about 1,200 (0.4%) were called active.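 The calls were made as follows: active = B-score over 3 SD under the library average, no early fluorescence shift, positive overall ratio signal; inactive = the rest.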 Only a selection was taken, and actives are over-represented in it overall.

Sequence of Short transient receptor potential channel 4 (Mus musculus) (Q9QUQ5 whole entry, looked up): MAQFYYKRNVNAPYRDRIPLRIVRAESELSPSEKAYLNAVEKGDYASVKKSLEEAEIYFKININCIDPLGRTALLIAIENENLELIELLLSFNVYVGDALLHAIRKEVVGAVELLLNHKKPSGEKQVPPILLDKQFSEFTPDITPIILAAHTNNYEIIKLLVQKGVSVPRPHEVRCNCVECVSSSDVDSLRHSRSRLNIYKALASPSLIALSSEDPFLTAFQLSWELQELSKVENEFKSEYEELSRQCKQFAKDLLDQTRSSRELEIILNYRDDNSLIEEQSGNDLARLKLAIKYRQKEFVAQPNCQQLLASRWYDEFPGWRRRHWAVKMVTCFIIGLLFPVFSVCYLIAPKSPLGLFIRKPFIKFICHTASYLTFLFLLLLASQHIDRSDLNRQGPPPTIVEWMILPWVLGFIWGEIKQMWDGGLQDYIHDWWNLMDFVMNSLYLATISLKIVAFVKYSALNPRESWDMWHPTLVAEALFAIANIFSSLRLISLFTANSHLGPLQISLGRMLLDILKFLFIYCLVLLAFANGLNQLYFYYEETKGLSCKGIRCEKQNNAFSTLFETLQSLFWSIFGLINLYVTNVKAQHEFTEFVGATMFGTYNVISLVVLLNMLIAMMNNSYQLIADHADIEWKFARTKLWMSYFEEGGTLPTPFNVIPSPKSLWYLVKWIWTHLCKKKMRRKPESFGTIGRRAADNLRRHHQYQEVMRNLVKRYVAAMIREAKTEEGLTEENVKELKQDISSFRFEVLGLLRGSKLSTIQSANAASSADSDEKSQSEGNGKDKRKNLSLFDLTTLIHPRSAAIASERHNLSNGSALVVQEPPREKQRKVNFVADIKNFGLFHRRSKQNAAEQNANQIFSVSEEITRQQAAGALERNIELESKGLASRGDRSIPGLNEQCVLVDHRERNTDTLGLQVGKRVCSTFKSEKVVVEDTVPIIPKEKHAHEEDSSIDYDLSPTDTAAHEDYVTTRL

The target in this assay is Short transient receptor potential channel 4 (Mus musculus) (UniProt Q9QUQ5). Briefly: blockers of DAMGO-evoked TRPC4 calcium flux – Fluo4 calcium, HEK293 TRPC4beta/mu-opioid cells, primary screen (AID 2247). The settings on record: at 10 µM; stronger effect = lower value. In short, it runs like this:
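Test system – stable TRPC4beta/mu-opioid receptor HEK293 cells · Probe or stimulus – DAMGO, a submaximal dose followed by a maximal one · Dosing – one concentration per compound · Signal – Fluo4 calcium fluorescence by kinetic imaging, 5 s 1 Hz baseline · Evaluation – per-well B score of integrated baseline-normalized Fluo4 ratio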
Background: Calcium assays in cells follow changes in intracellular calcium, usually with a dye or a luminescent sensor.
For the molecule `Cc1cccc2cc(CN(Cc3nnnn3Cc3ccccc3)C3CCCC3)c(=O)[nH]c12`, the B-score is -7 (active).

With `O/N=C(\C[n+]1ccccc1)c1ccc(Br)cc1`, the B-score result was “inactive”.

On to `Fc1ccccc1COc1cccc2cccnc12`, for which the B-score result was “inactive”.

Turning to `COc1ccc(-n2cc(CN(C)Cc3n[nH]c(=O)[nH]3)c(-c3cccc(F)c3)n2)cc1`, the B-score entry was “inactive”.

For `Cc1ccc(CN2CCC(n3nccc3NC(=O)CCCc3ccccc3)CC2)o1`, the B-score result was “inactive”.

Turning to `CC(NCc1ccccc1OC1CCCC1)c1ccccc1` (configuration not stated), the B-score is -6 (active).

For the molecule `O=[N+]([O-])c1cccc(Nc2c3ccccc3nc3ccccc23)c1`, the B-score was -7 (active).

Regarding `O=C(Nc1cccc(S(=O)(=O)NC2=NCCC2)c1)C1CCCCC1`, the B-score entry was “inactive”.

As to `O=C(O)CCn1cc(/C=C/C(=O)c2ccc(Cl)cc2)c(-c2cccc(Br)c2)n1`, the B-score was -6 (active).

For the molecule `CC(C)n1c(NCc2c[nH]c3ccccc23)nc2ccccc21`, the B-score is -8 (active).

`N=c1c2c3c(sc2ncn1N)CCCC3`: the B-score result was “inactive”.

Consider `Cc1ccc(OCC(=O)NNC(=S)NCc2ccccc2)cc1`, for which the B-score result is “inactive”.

Regarding `Cc1cc(N/N=C/c2ccccc2F)c2ccccc2n1`, the B-score is -8 (active).

Regarding `NS(=O)(=O)c1ccc(CCNc2nc(C(F)(F)F)nc3ccccc23)cc1`, the B-score result is “inactive”.

`Cc1ccc(Nc2ccc(C(N)=O)cc2[N+](=O)[O-])cc1`: the B-score result is “inactive”.

`COc1ccc(NC(=O)CN(C)C(=O)c2cc(-c3ccc(C)o3)nc3ccccc23)cc1`: the B-score entry is “inactive”.

Turning to `CSCC[C@H](NC(=O)NCc1cccs1)C(=O)O`, the B-score result was “inactive”.

Take `O=C(CN(Cc1ccc(Br)cc1)S(=O)(=O)c1ccccc1)NCc1ccncc1`: the B-score result was “inactive”.

Turning to `Cc1ccc(Cn2nnc3c(=O)[nH]c(C4CCN(S(=O)(=O)/C=C/c5ccccc5)CC4)nc32)cc1`, the B-score entry was “inactive”.

With `CC1(C)S[C@@H]2[C@H](NC(=O)COc3ccccc3)C(=O)N2C1C(=O)OCc1ccccc1` (some centres not stated), the B-score entry is “inactive”.

With `CCCC(=O)C1CCN(Cc2ccccc2)CC1`, the B-score result was “inactive”.

With `C=C(C)COc1ccc(-c2n[nH]c(C)c2-c2ccccc2OC)c(O)c1`, the B-score entry was “inactive”.

For the molecule `COc1cccc(CNc2nc(C(F)(F)F)nc3ccccc23)c1`, the B-score result is “inactive”.

For the molecule `CCOC(=O)N1CCN(S(=O)(=O)N2CCCC(C(=O)NCCCN3CCC(C)CC3)C2)CC1` (configuration not stated), the B-score entry was “inactive”.

For `N#CCCCn1c(O)c(N=NC(=O)C(O)c2ccccc2)c2ccccc21` (configuration not stated), the B-score result is “inactive”.

Consider `COc1ccc(N(Cc2cc3ccc(C)cc3[nH]c2=O)S(=O)(=O)c2ccccc2)cc1`, for which the B-score entry is “inactive”.

Take `CCc1ccc2oc(=O)cc(CN3CCCCC3C)c2c1` (configuration not stated): the B-score entry was “inactive”.

In the case of `CC(c1ccccn1)N(C)C(=O)c1ccc2nc(Cc3cccc(Cl)c3)oc2c1` (configuration not stated), the B-score result was “inactive”.

Take `CC(=O)Nc1ccc(S(=O)(=O)Oc2ccc(Br)cc2C(=S)N2CCOCC2)cc1`: the B-score result was “inactive”.

Regarding `CC(C)(O)C#Cc1ccc(CN2CCC(CO)(CCc3ccccc3)CC2)cc1`, the B-score result was “inactive”.

As to `CCCc1c(C(=O)N/N=C(\C)CCc2ccc(OC)cc2)nnn1-c1nonc1N`, the B-score result is “inactive”.

For the molecule `CC1CCCCC1NC(=O)/C(C#N)=C/C=C/c1ccccc1[N+](=O)[O-]` (configuration not stated), the B-score result was “inactive”.

For the molecule `Cc1ccc(CSc2nc(-c3ccccc3)c(C#N)c(=O)[nH]2)cc1`, the B-score is -6 (active).

On to `CN(CC(=O)Nc1cccc(F)c1)C(=O)C1=COCCO1`, for which the B-score entry was “inactive”.

As for `COc1cc(N2CCCC2)c(OC)cc1/C=C(/C#N)c1cccc(Br)c1`, the B-score result is “inactive”.

For the molecule `CC(C)(C)c1cc2cccnc2n1Cc1ccccc1`, the B-score is -7 (active).

`O=C(/C=C/NNC(=O)c1cccc(Br)c1)c1ccccc1`: the B-score result was “inactive”.

With `CCOC(=O)C1CCN(Cc2ccc(-c3ccccc3)cc2)CC1`, the B-score entry is “inactive”.

With `CC(=O)Nc1ccc(NC(=O)C2CCCN2S(=O)(=O)c2cccc(C(F)(F)F)c2)cc1` (configuration not stated), the B-score entry is “inactive”.

As to `NC(=O)c1c(NC(=O)CSc2nc(N)cc(=O)[nH]2)sc2c1CCCC2`, the B-score result was “inactive”.

Take `O=C(COC(=O)/C=C/c1cccc(Cl)c1)NCCc1ccccc1`: the B-score entry is “inactive”.

Turning to `COc1ccc(Nc2cc(Sc3ccc(OC)cc3)ncn2)cc1`, the B-score entry is “inactive”.

In the case of `Cc1c(Cl)c([N+](=O)[O-])nn1CC(=O)NCCCN1CCOCC1`, the B-score result is “inactive”.

For `CC1(C)OC(=O)C(=CNC(CO)C(=O)O)C(=O)O1` (configuration not stated), the B-score entry was “inactive”.

For `COc1ccc(/C=N/Nc2ncnc3sc4c(c23)CCCC4)cc1O`, the B-score entry is “inactive”.

For the molecule `COc1cc(NS(=O)(=O)c2ccc3ccccc3c2)c2ncccc2c1`, the B-score was -6 (active).

Take `CCCCc1nc(SCC(=O)Nc2nnc(C(C)C)s2)n[nH]1`: the B-score result was “inactive”.

In the case of `Nc1nc(-c2ccccc2)cc(-c2ccccc2)n1`, the B-score result is “inactive”.

Regarding `CN(C)CCN(C(=O)CN1C(=O)c2ccccc2C1=O)c1nc2cc3c(cc2s1)OCCO3`, the B-score entry was “inactive”.

As for `CC(C)(C)NCc1cc(Br)ccc1OC1CCCC1`, the B-score entry is “inactive”.

`Cc1nn(-c2ccccc2)c2[nH]c(C(F)(F)F)cc(=O)c12`: the B-score was -7 (active).

Turning to `CN(C)CCN(C(=O)C1CCCCC1)c1nc2cc3c(cc2s1)OCO3`, the B-score is -6 (active).

For the molecule `CC(=O)NC1CC2CCCC(C1)N2CC(=O)Nc1ccccc1` (configuration not stated), the B-score result is “inactive”.

With `Cc1cc(C)c2cc(CN(Cc3nnnn3Cc3ccc(F)cc3)C3CCCC3)c(=O)[nH]c2c1`, the B-score result is “inactive”.

On to `COc1ccc(NC(=O)CCCC2CCCCC2)c(OC)c1`, for which the B-score result is “inactive”.

In the case of `NC1=NC[C@@H](Cc2ccc(O)cc2)N1CC1CCCCC1`, the B-score result was “inactive”.

On to `COc1ccc(C(=O)Nc2ccc(-n3nncc3C(C)(C)C)cc2)cc1`, for which the B-score entry was “inactive”.

Regarding `Cc1c(CN2CCC(n3nccc3NC(=O)CCc3ccccc3)CC2)cnn1C`, the B-score was -7 (active).

Regarding `Cc1ccccc1OCC(=O)NNC(=O)c1ccc(-n2cncn2)c([N+](=O)[O-])c1`, the B-score result was “inactive”.

On to `Cc1ccc(-n2c(C)cc(/C=N\NC(=O)CC(=O)NC(C)C)c2C)cc1`, for which the B-score entry was “inactive”.

In the case of `COc1ccc(OC)c(C(C)NC(=S)Nc2ccc(S(=O)(=O)Nc3ncccn3)cc2)c1` (configuration not stated), the B-score result was “inactive”.

In the case of `Cn1c(SCC(=O)N2CCCc3ccccc32)nc2ccccc2c1=O`, the B-score entry is “inactive”.

With `Cc1ccc(CNC(=O)C(=O)c2cn(CC(=O)N3CCCC3)c3ccccc23)cc1`, the B-score result was “inactive”.

As to `O=C(Nc1ccc(N2CCCCC2)cc1)c1cc(S(=O)(=O)N2CCOCC2)ccc1F`, the B-score result is “inactive”.

As for `O=C(Cn1ncc2c3ccccc3n(Cc3ccccc3)c2c1=O)NCc1ccccn1`, the B-score entry was “inactive”.

`FC(F)Oc1ccccc1NC(=S)Nc1cccc(Cl)c1Cl`: the B-score is -7 (active).

Take `O=C(CN1CCN(c2ccccc2F)CC1)c1ccc2c(c1)OCO2`: the B-score result was “inactive”.

As for `O=C(COc1ccccc1Cl)Nc1ccccc1C(=O)NC1CC1`, the B-score entry is “inactive”.

With `CCOC(=O)/C(C#N)=C/c1cn(CCC(=O)O)nc1-c1ccc(Br)cc1`, the B-score result was “inactive”.

In the case of `COC(=O)c1onc(-c2c(OC)cc(OC)cc2OC)c1C(=O)OC`, the B-score result is “inactive”.

As to `COc1ccc(C(=O)N/N=c2\oc3ccccc3cc2C(N)=O)cc1`, the B-score entry was “inactive”.

For `CCn1c(COc2cccc(OC)c2)nnc1SCC(=O)N1CCOCC1`, the B-score result was “inactive”.

Turning to `CCCc1cc(=O)[nH]c(SCC(=O)Nc2sc3c(c2C#N)CCCC3)n1`, the B-score is -6 (active).

As to `COc1ccc(C(=O)C2CCCN(Cc3ccc4nonc4c3)C2)c(C)c1` (configuration not stated), the B-score entry was “inactive”.

In the case of `NC(=O)c1cc2ccccc2o/c1=N/NC(=O)c1cccc(F)c1`, the B-score entry is “inactive”.

`COc1ccccc1C(=O)N(Cc1ccc(C)o1)C1CCS(=O)(=O)C1` (configuration not stated): the B-score result is “inactive”.

For `N/C(=N\OC(=O)Nc1ccccc1)c1ccno1`, the B-score result was “inactive”.

Regarding `COc1cc(CNC2CCCC2)c(Br)cc1OCc1ccccc1`, the B-score was -6 (active).

Take `COC(=O)c1sccc1NC(=O)CCC1CCCC1`: the B-score entry was “inactive”.

`Nc1ccc(OCC(O)C[n+]2ccc(CCS(=O)(=O)[O-])cc2)cc1` (configuration not stated): the B-score result was “inactive”.

For the molecule `Cc1ccc(CN(C(=O)c2sc3ccccc3c2Cl)C2CCS(=O)(=O)C2)cc1` (configuration not stated), the B-score result is “inactive”.

As to `CCOc1ccc(CCNC(=O)CN2C(=O)NC3(CCc4ccccc43)C2=O)cc1OCC` (configuration not stated), the B-score entry was “inactive”.

Consider `Cc1[nH]n(C)c(=O)c1C(=O)c1c(-c2c(Cl)cccc2Cl)noc1C`, for which the B-score is -6 (active).

For `Cc1ccc(S(=O)(=O)CC(=O)Nc2sc(C)c(C)c2C(N)=O)cc1`, the B-score result was “inactive”.

As for `Cc1ccc(C(=O)Nc2nnc(C3=COCCO3)o2)cc1C`, the B-score is -6 (active).

For the molecule `CC(C)Cc1nc(N2CCOCC2)c(C#N)c2c1CCC2`, the B-score is -6 (active).

For `COc1ccc(CN2CCCC(CNC(=O)c3ccc(F)cc3)C2)cc1OC` (configuration not stated), the B-score was -6 (active).

Regarding `Cc1nn(-c2ccccc2)c(=O)c2noc(C)c12`, the B-score result is “inactive”.

Regarding `Cc1onc(-c2c(F)cccc2Cl)c1C(=O)N(C)CC(=O)Nc1cccc(F)c1`, the B-score is -7 (active).

In the case of `COc1ccccc1CC(=O)Nc1ccc(F)cc1F`, the B-score result is “inactive”.

As for `Cn1c(=O)c2c(nc(OCc3cccnc3)n2Cc2ccccc2)n(C)c1=O`, the B-score entry is “inactive”.

As for `COn1c(-c2ccc(Cl)cc2Cl)nc2ncccc21`, the B-score entry was “inactive”.

As for `COc1ccc(N(CC(=O)Nc2cc(OC)cc(OC)c2)S(=O)(=O)c2c(C)n[nH]c2C)cc1`, the B-score result is “inactive”.

Regarding `COc1cc(-c2nnc(NC(=O)C3=COCCO3)o2)cc(OC)c1OC`, the B-score entry was “inactive”.

Turning to `COc1ccc(N2C(=O)C3C(C2=O)C(C(=O)c2ccccc2)N2CCCC32)cc1` (configuration not stated), the B-score result is “inactive”.

On to `O=C(CSc1ncnc2c1oc1ccccc12)NC1CCCC1`, for which the B-score result is “inactive”.

As to `COc1cccc(CNc2ncc(-c3ccccc3)n2C)c1`, the B-score result was “inactive”.

On to `COc1ccc(-c2cc(C(=O)N(C)Cc3ccccc3)c3ccccc3n2)cc1`, for which the B-score entry was “inactive”.

On to `Cc1ccc(-n2c(C)cc(C(=O)CSc3nnc4ccccn34)c2C)cc1`, for which the B-score entry is “inactive”.

For `c1ccc(COc2ccccc2CNCc2cccnc2)cc1`, the B-score result is “inactive”.

Take `c1ccc(Nc2n[nH]nc2-c2ccccc2)cc1`: the B-score was -6 (active).

With `COc1ccnc2c1c(=O)n(Cc1cccc(F)c1)c(=O)n2C`, the B-score entry was “inactive”.

On to `Cc1ccc(S(=O)(=O)N(CC(O)CN2CCCCC2)c2cccc([N+](=O)[O-])c2)cc1` (configuration not stated), for which the B-score entry is “inactive”.

For `COc1ccc(C(=O)NC2CC(C)(C)Cc3c2cnn3-c2ccccc2)c(OC)c1` (configuration not stated), the B-score result is “inactive”.

For the molecule `CC(=O)Oc1ccc(NC(=O)CCC2CCCCC2)c(C(=O)O)c1`, the B-score is -6 (active).

Take `Cc1ccc(S(=O)(=O)N2CCC(C)CC2)cc1C(=O)NCc1ccccn1`: the B-score result is “inactive”.

As for `Nc1ccc(Cl)c(S(=O)(=O)Nc2ccccc2Cl)c1`, the B-score result is “inactive”.
